# Shown are actives, neighbours in structure and some others; about 0.7% of the full set was active somewhere.
# procasp3 activ – activates human procaspase-3 | P42574 | recombinant procaspase-3 D3A, Ac-DEVD-pNA absorbance 405 nm | activation, % at 8.5 µM | hit rate 0.11% among 330,000 | AID 463141;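 active = activation above the mean of all tested compounds plus 3 SD, cut at about 21% in these data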;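 also: 0% = DMSO alone and 100% = DMSO wells spiked with extra 5 µM PC-3 D3A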
#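 Test system: Procaspase-3 D3A mutant, all three cleavage aspartates alanine | Dosing: Single dose, 8.5 µM nominal compound, 0.8% DMSO | Schedule: 1 h preincubation, 2 h reaction | Technique: 405 nm absorbance of p-nitroaniline, reads at 0 and 120 min | Repeats: One well per compound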
# GAA850 FXN act – frataxin GAA850 promoter activation; HEK293 lucGAA850 FXN promoter luciferase reporter, 24 h; percent of 10 µM SAHA response; activation, % at 6 µM; hit rate 0.56% among 360,000; AID 540364;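 active = activation above the average of all compounds screened plus 3 SD, cutoff fixed separately per campaign, cut at about 7.5% in these data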;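 also: 0% = DMSO wells and 100% = 10 µM SAHA wells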
# procasp7 counter – counter-screen for procaspase-3 activators: activators of human procaspase-7 | AID 463210 | recombinant procaspase-7, Ac-DEVD-pNA absorbance 405 nm; D23A/D198A/D206A triple mutant, cannot self-cleave; scale: DMSO 0, 5 µM enzyme 100 | hit rate 0.093% among 330,000 | P55210 | activation, % at 8.5 µM;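 active = percent activation above the screen-wide mean plus 3 SD, cut at about 25% in these data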
# Target sequence (P55210 whole entry D23A/D198A/D206A): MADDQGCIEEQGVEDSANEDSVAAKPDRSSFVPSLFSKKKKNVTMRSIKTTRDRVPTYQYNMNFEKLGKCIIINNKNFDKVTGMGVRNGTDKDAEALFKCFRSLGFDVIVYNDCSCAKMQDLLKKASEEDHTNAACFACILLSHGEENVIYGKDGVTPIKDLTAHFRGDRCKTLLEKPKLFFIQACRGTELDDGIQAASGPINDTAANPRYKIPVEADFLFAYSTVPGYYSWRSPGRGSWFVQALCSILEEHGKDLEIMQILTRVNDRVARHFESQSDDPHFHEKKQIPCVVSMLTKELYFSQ
#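 Replicates: singlicate. Assay system: Procaspase-7 triple mutant (PC-7 D3A). Signal: 405 nm absorbance of p-nitroaniline. Times: 1 h preincubation, 2 h reaction. Buffer or medium: Zinc-free HEPES pH 7.4 with 300 mM NaCl, 0.01% Triton X-100. Also added: DEVD-pNA substrate. Benchmarks: DMSO wells as 0%, DMSO with 5 µM added PC-7 as 100%.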
# GAA30 FXN cntr – GAA30 FXN promoter activation counter-screen; activation, % at 6 µM; shares compounds with GAA850 FXN act; hit rate 66% among 1,900; HEK293 lucGAA30 FXN promoter luciferase, 24 h; DMSO = 0%, 5 µM ipriflavone = 100%;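 active = mean activation above the mean of solvent-only control wells plus 3 SD, cut at about 22% in these data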;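 also: counterscreen of GAA850 promoter hits where activity marks nonselective or luminescence artifacts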
# GAA850 confirm – GAA850 FXN promoter activation confirmation; shares compounds with GAA850 FXN act; hit rate 86% among 1,900; HEK293 lucGAA850 FXN promoter luciferase reporter, 24 h; 100% = activation by SAHA; activation, % at 6 µM; AID 588351;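 active = mean activation above a set limit taken from the primary screen, cut at about 8% in these data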;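 also: 0% = DMSO wells and 100% = 10 µM SAHA wells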
# * = called active by the depositor; / = no result given.
SMILES,procasp3 activ,GAA850 FXN act,procasp7 counter,GAA30 FXN cntr,GAA850 confirm
CCOc1ccc(Br)cc1C1=NN(C(C)=O)C(c2ccc([N+](=O)[O-])s2)O1 (stereo unspecified),/,0,/,/,/
COc1ccc([N+](=O)[O-])cc1Nc1c2ccccc2nc2ccccc12,-6,9.3*,2,3,21*
COc1cc(C(=O)N2CCC2(C)C(=O)NC(C)C)cc(OC)c1OC (stereo unspecified),/,-2,/,/,/
CN(C)S(=O)(=O)c1ccc2c(c1)c(=O)c(C(=O)N1CCOCC1)cn2C,7,9.8*,8,21,13*
COc1cccc(NC(=O)Nc2cc(C)ccc2OC)c1,6,-1,4,/,/
O=C(Nc1ccc(Cl)cc1)C1CCCCN1S(=O)(=O)c1ccccc1 (stereo unspecified),1,7.9*,4,24*,8.3*
Cc1noc(/C=C/c2cccs2)c1S(=O)(=O)N1CCC(C(=O)NCCCN2CCCC(C)C2)CC1 (stereo unspecified),-5,1,5,/,/
CCCCOC(=O)c1cc(-c2ccc(/C=N/n3cnnc3)o2)ccc1Cl,11,3,6,/,/
c1ccc(CNc2nc(NCc3ccccc3)c3sccc3n2)cc1,/,10*,/,46*,17*
CCC(=O)N1CCN(c2ccc(OC)cc2[N+](=O)[O-])CC1,-4,-3,11,/,/
CC(=O)Nc1cc2c(cc1Cl)-c1ccccc1C2,/,2,/,/,/
COc1cccc(-c2cc3nc(-c4ccccc4)cc(N4CCN(C(=O)c5ccoc5)CC4)n3n2)c1,/,-2,/,/,/
C=CCSC1=N/C(=C\c2ccc3c(c2)OCO3)C(=O)S1,-18,1,-24,/,/
CCn1c2ccccc2c2nc3cc(OC)c(OC)cc3nc21,-8,2,-16,/,/
N#Cc1ccc(C(CC(=O)O)N2Cc3ccccc3C2=O)cc1 (stereo unspecified),21,0,2,/,/
CC1CCC(NC(=O)CCn2ccc3cc(S(=O)(=O)N4CCCC4)ccc32)CC1 (stereo unspecified),1,8.4*,-16,9,8.9*
O=c1c2ccccc2nc(-c2ccco2)n1Cc1ccccc1,1,8.2*,16,107*,28*
COc1ccc2c(c1OC)C(=O)N(c1cccc(C)c1)C2,7,4,4,/,/
COc1cc(CNc2ccc3[nH]c(=O)[nH]c3c2)ccc1OCc1ccccc1Cl,-12,7.9*,-5,36*,20*
CCN(CC)S(=O)(=O)c1cc(NC(=O)CCc2c(C)noc2C)ccc1C,-1,-2,3,/,/
CC(C)(C)OC(=O)N[C@@H](Cc1ccccc1)c1nnc(S(=O)(=O)Cc2ccccc2)o1,-19,/,-19,/,/
COCc1nnc(NC(=O)CSc2ccccc2)s1,13,-1,2,/,/
COc1ccc(NC(=O)CN(C)C(=O)CNC(=O)c2ccc(C)s2)cc1,2,-1,0,/,/
CC(C)Cn1c([N+](=O)[O-])nc2c1c(=O)[nH]c(=O)n2C,8,-6,2,/,/
O=C(c1ccc(Cl)s1)N1CCN(S(=O)(=O)c2ccc(Cl)cc2)CC1,-1,0,7,/,/
SMILES,procasp3 activ,GAA850 FXN act,procasp7 counter,GAA30 FXN cntr,GAA850 confirm
CC(O)(c1cccc(F)c1)c1nc(-c2cccc3cccnc23)cs1 (stereo unspecified),/,2,/,/,/
NC(=O)COC(=O)c1ccccc1SCC(=O)NC1CCCCCC1,-3,2,4,/,/
CN(C)C(=O)CCC(=O)N1CCCC(C(=O)c2ccc3c4c(cccc24)CC3)C1 (stereo unspecified),-1,10*,-3,44*,13*
Cc1cc(CN(C)C(=O)CC2C(=O)NCCN2Cc2ccc(-c3ccccc3)cc2)on1 (stereo unspecified),-5,-3,-9,/,/
Cc1ccc(N(C(=O)Cc2cccs2)C(C(=O)NC2CCCCC2)c2ccccn2)cc1C (stereo unspecified),0,13*,-5,2,11*
C[C@H]1c2cccc(O)c2C(O)=C2C(=O)C3(O)C(O)=C(C(N)=O)C(=O)[C@@H](N(C)C)[C@@H]3[C@@H](O)[C@@H]21 (stereo partly specified),-6,17*,-3,22*,3
COc1ccc(C23CC4CC(CC(C4)C2)C3)cc1C(=O)NCCN(C)C,-2,4,9,/,/
CSCCC(C(=O)N(C)CC(=O)Nc1cccc(F)c1)N1C(=O)c2ccccc2C1=O (stereo unspecified),-1,5,6,/,/
COc1ccc(-c2noc(-c3ccccc3Cl)n2)cc1OC,1,8.6*,1,112*,40*

# Screening results (PubChem BioAssay)
